The values that follow come from PubChem BioAssay.

SMILES strings stand for the structures. Unmarked numbers belong to inactive results. Records with an inconclusive call do not appear. Activity calls are given as the source filed them.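 How the source made its calls, unless noted: active means inhibition over a set limit, the all-compound mean plus 3 SD, in both replicate runs; inconclusive means over that limit in just one replicate run; inactive means at or under that limit in both runs.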

A short description of test [1]: S. cerevisiae growth inhibition in permissive medium (OD615), pilot counter-assay for S. cerevisiae lifespan shortening project, permissive growth control (AID 705;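 active means growth inhibition above 25% in both replicates, a cutoff set 3 SD above the mean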). Particulars: OD615, 24 h, at 10 µM, hits give high values. In short, it runs like this: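 System: Engineered DeaD yeast | Buffer or medium: SC raffinose/galactose permissive medium | Incubation: Cells pre-grown 4 h, then 24 h compound exposure, 30 °C humidified | Measured by: Absorbance (optical density) at 615 nm | Read-out: Reduction in yeast growth (OD615)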

A short description of test [2]: S. cerevisiae growth inhibition in restrictive medium, OD615, pilot screen, restrictive growth control, yeast lifespan reduction project (AID 706;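 active means growth inhibition above a set limit, 3 SD over mean compound inhibition, in both replicates, cut at about 43% in these data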;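 further: modified DeaD lifespan yeast strain shifted to restrictive glucose medium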). Particulars: OD615, 48 h, at 10 µM, hits give high values. The essentials:
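Material: modified S. cerevisiae; Medium: glucose-based CSMM-D restrictive medium; Compound dosing: one concentration, 10 µM final, 0.25% DMSO; Incubation: 48 h compound exposure at 30 °C; Measured by: OD615.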

Test [3] is described as follows: doxorubicin toxicity protection in MRP-1 cells – H69AR cells, CellTiter-Glo, duplicate, MRP-1 activator project, pilot screen (AID 807;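 active means viability increase at or above a cutoff of the median across tested compounds plus 3 SD, cut at about 8.5% in these data, passing the limit was not always enough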;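 further: compound pretreatment 18-22 h then 72 h combined with doxorubicin; 0% = doxorubicin alone and 100% = vehicle without doxorubicin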). Conditions: H69AR viability with doxorubicin, CellTiter-Glo luminescence; at 10 µM; hits give high values.
Test [4] can be described thus: viability of HCT116 without oncogenic beta-catenin – human colon tumor cells, pilot screen (AID 823;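 active means cell viability at or below a set limit in both duplicate runs, the limit being the all-compound median minus 4 SD, cut at about 23% in these data, passing the limit was not always enough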;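 further: 0% = wells killed by 20 µM Hyamine and 100% = untreated DMSO cell wells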). Conditions: HCT116 beta-catenin knockout viability, CellTiter-Glo, 60 h; at 10 µM; hits give low values.
The nature of test [5]: viability of PTEN-null HCT116 cells – cell-based, HCT116 clonal line, CellTiter-Glo, pilot screen (AID 824;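 active means viability at or below 27.92% in each of two runs, the all-compound median minus 4 SD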;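 further: 0% = 20 µM Hyamine control and 100% = vehicle cell control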). Conditions: HCT116 PTEN-deleted viability, 60 h, at 10 µM, hits give low values.
The nature of test [6]: RAM pathway blockade in budding yeast – dse1pr::URA3 reporter, 5-FOA selection, pilot screen (AID 869).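 Further: 0% = DMSO wells with no growth and 100% = 10 µM 1-NA-PP1 with full growth; RAM network block rescues cells from 5-FOA so hits raise OD615 growth.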 Conditions: S. cerevisiae dse1pr::URA3 5-FOA growth, OD615, 2 d; at 10 µM; hits give high values; strain carries analog-sensitive mutant Cbk1 kinase.
The nature of test [7]: RAM signaling pathway blockade in yeast – S. cerevisiae, Pdr1DBD-CYC8 efflux-inhibited sensitized strain, primary screen (AID 1298;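 active means RAM network inhibition above 8.4% in each of two replicates, 3 SD over the compound average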;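 further: 0% = DMSO untreated cells without growth and 100% = 10 µM 1-NA-PP1 full growth; higher means more yeast growth rescued from 5-FOA killing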). Particulars: S. cerevisiae cbk1-as DSE1-URA3 strain, 5-FOA growth OD615, 2 d; at 50 µM; hits give high values.

In the case of `COc1ccc(OC)c(S(=O)(=O)Nc2ccc(OCC(=O)O)cc2)c1`, the growth inhibition was -9.87% in test [1] and -4.85% in test [2]. For the same compound, in test [3], the viability increase was -0.45%. Further, the viability is 98.3% in test [4] and 91.1% in test [5]. The inhibition in test [6] is 0.98%. The RAM network inhibition in test [7] is 2.71%.

With `CN(C)CCNc1nc2c(c(=O)[nH]c(=O)n2C)n1CCCc1ccccc1`, the growth inhibition in test [1] is -14.9%; in test [2], 4.34%. For the same compound, the viability increase in test [3] was -1.16%. Besides, the viability in test [4] was 93.1%; in test [5] it was 93.9%. Further, the inhibition in test [6] was 2.04%. For the same compound, the RAM network inhibition in test [7] is 0.47%.

For the compound `Clc1ccccc1-c1ccc(/C=N/n2cnnc2)o1`, the growth inhibition in test [1] is -1.67%; in test [2], 11.9%. For the same compound, the viability increase in test [3] was -1.41%. Also, the values for the viability in test [4] and in test [5] were 102% and 95.1%, respectively. Besides, in test [6], the inhibition was 1.61%. Further, in test [7], the RAM network inhibition is 4.98%.

As to `CCOC(=O)N1CCN(Cc2nc3c(c(=O)n(C)c(=O)n3C)n2CCC(C)C)CC1`, the growth inhibition in test [1] was -5%; in test [2] it was -10.9%. In addition, the viability increase in test [3] is -4.73%. The viability in test [4] was 97.3%; in test [5], 99.9%. Further, in test [6], the inhibition is 0.37%. Also, the RAM network inhibition in test [7] is 8.2%.

For `O=C(Cn1cc2c(n1)CCCC2)NCCCN1CCN(c2ccccc2F)CC1`, the growth inhibition in test [1] was -16.9%; in test [2], -6.56%. Moreover, in test [3], the viability increase is -3.08%. In addition, the values for the viability in test [4] and in test [5] were 89.5% and 89%, respectively. For the same compound, the inhibition in test [6] was 0.665%. Besides, in test [7], the RAM network inhibition is 5.8%.

As to `Nn1c(SCC(=O)Nc2ccc(F)cc2)nnc1-c1ccccn1`, the growth inhibition in test [1] is -4.5%; in test [2], 0.845%. Also, the viability increase in test [3] was -0.55%. Also, the viability in test [4] is 109%; in test [5], 95.7%. Moreover, in test [6], the inhibition was 1.88%. For the same compound, in test [7], the RAM network inhibition is 0.9%.

As to `COc1ccccc1S(=O)Cc1ccc(C(=O)NC2CCCC2)o1` (stereo unspecified), the growth inhibition in test [1] is 4.5%; in test [2], 4.6%. For the same compound, the viability increase in test [3] was -2.33%. Moreover, the viability was 107% in test [4] and 101% in test [5]. The inhibition in test [6] is 0.395%. The RAM network inhibition in test [7] was 3.24%.

As for `Cc1oc(-c2ccc(Cl)cc2)nc1CN1CCCC(C(=O)N2CCN(C(=O)c3ccco3)CC2)C1` (stereo unspecified), the growth inhibition in test [1] was -8.52%; in test [2] it was -14.5%. The viability increase in test [3] was -4.07%. For the same compound, the viability in test [4] is 33.8%; in test [5] it was 54.6%. Also, in test [6], the inhibition was -0.38%. Also, in test [7], the RAM network inhibition is 7.1%.

For the compound `COc1cc(C(=O)n2nc(C)cc2C)cc(OC)c1OC`, the values for the growth inhibition in test [1] and in test [2] were -9.3% and -12.6%, respectively. Also, the viability increase in test [3] is -0.4%. For the same compound, the viability was 99.5% in test [4] and 98.9% in test [5]. Further, in test [6], the inhibition was 1.08%. The RAM network inhibition in test [7] was 2.67%.

`CCOCCn1c(CN(Cc2ccccc2)Cc2ccccc2)nc2c1c(=O)n(C)c(=O)n2C`: the growth inhibition in test [1] was 0.79%; in test [2] it was 12.6%. Also, in test [3], the viability increase was -2.62%. Further, the viability was 64.7% in test [4] and 57.6% in test [5]. The inhibition in test [6] was 1.48%. In addition, in test [7], the RAM network inhibition was 5.44%.

Turning to `CC(C)N1C(=O)C2C(c3ccccc3O)NC(C)(C(=O)O)C2C1=O` (stereo unspecified), the values for the growth inhibition in test [1] and in test [2] were 7.56% and 5.16%, respectively. Moreover, in test [3], the viability increase was -0.38%. Further, the viability in test [4] was 101%; in test [5], 104%. Moreover, the inhibition in test [6] was 0.765%. In addition, the RAM network inhibition in test [7] was 1.54%.

Regarding `CC(=O)c1ccc(NC(=O)CN2C(=O)COc3ccc(Cl)cc32)cc1`, the growth inhibition in test [1] was -16.9%; in test [2] it was -13.2%. The viability increase in test [3] was -2.36%. Also, the viability in test [4] was 84%; in test [5], 79.2%. Further, in test [6], the inhibition was 2.46%. For the same compound, the RAM network inhibition in test [7] is 5.11%.

In the case of `COc1ccc(OC)c(S(=O)(=O)NCc2cn3c(C)csc3n2)c1`, the growth inhibition in test [1] is -10.1%; in test [2], 5.41%. The viability increase in test [3] is -1.77%. Besides, the viability was 103% in test [4] and 96.5% in test [5]. Further, the inhibition in test [6] is 0.045%. The RAM network inhibition in test [7] is 5.95%.

On to `CCCOC(=O)c1ccc(OCC(O)CN2C(=O)NC(C)(C)C2=O)cc1` (stereo unspecified), for which the growth inhibition in test [1] is 1.83%; in test [2], 1.78%. Further, the viability increase in test [3] was -0.77%. For the same compound, the viability is 96.9% in test [4] and 97.2% in test [5]. The inhibition in test [6] was 0.14%. Moreover, in test [7], the RAM network inhibition is 0.77%.

As to `Cn1c(=O)c(C(=O)Nc2ncccn2)c(O)c2ccccc21`, the growth inhibition was 39.2% (active) in test [1] and 63.5% (active) in test [2]. Further, the viability increase in test [3] was -3.95%. Also, the viability in test [4] was 87.1%; in test [5], 89.5%. In addition, in test [6], the inhibition is 0.475%. Moreover, in test [7], the RAM network inhibition is -1.44%.

On to `CC(=O)NCc1nc2ccccc2n1Cc1ccccc1C`, for which the growth inhibition is 2.5% in test [1] and -3.57% in test [2]. Besides, the viability increase in test [3] was -2.27%. The viability in test [4] was 101%; in test [5], 95.7%. Besides, in test [6], the inhibition is 1.05%. Besides, in test [7], the RAM network inhibition was 2.57%.

Take `COc1ccccc1C1C=C(c2ccccc2)Nc2nnnn21` (stereo unspecified): the growth inhibition in test [1] was -4.73%; in test [2] it was 4.88%. Moreover, the viability increase in test [3] is -0.25%. Moreover, the viability in test [4] was 72.2%; in test [5], 83.7%. In test [6], the inhibition is 0.05%. Besides, the RAM network inhibition in test [7] is 5.5%.

With `c1cncc(-c2noc(-c3ccco3)n2)c1`, the growth inhibition is -5.2% in test [1] and 7% in test [2]. The viability increase in test [3] was 1.76%. The results for the viability in test [4] and in test [5] were 96.7% and 94.2%, respectively. The inhibition in test [6] was 1.41%. The RAM network inhibition in test [7] was 4.61%.
